# Data: ChEMBL document CHEMBL1132367, “Synthesis of novel GABA uptake inhibitors. 3. Diaryloxime and diarylvinyl ether derivatives of nipecotic acid and guvacine as anticonvulsant agents” (J Med Chem, 1999)
# Legend:
# Mus musculus = species on record: Mus musculus; assay: Evaluation for Ataxia (neurological toxicity) in mice using a rotarod apparatus.; assay type: functional
# Procedure, shortened: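 NMRI mice trained 2 min on a rod rotating at 6 rev/min toward the animal, then dosed i.p. with test compound (n = 8/dose) as in the seizure test and placed on the rod. ED50 is the dose producing falls in 50% of mice.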
# [1] = target: Sodium- and chloride-dependent GABA transporter 1 (Rattus norvegicus, UniProt P23978); assay: In vitro inhibition of [3H]GABA uptake at the Sodium- and chloride-dependent GABA transporter 1 (GAT-1) uptake site in rat brain synaptosomes; assay type: subcellular
# Procedure, shortened: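 Rat forebrain homogenised in ice-cold 0.32 M sucrose and spun at 600g for 10 min at 4 °C; pellet resuspended in Na phosphate/glucose buffer, pH 7.4. Synaptosomes (0.1 mg protein) preincubated with compound for 8 min at 30 °C, then 8 min with [3H]-GABA and unlabeled GABA (each […] final). Filtration assay; nipecotic acid defined non-carrier uptake. IC50 from ≥3-point curves; Ki = IC50/(1+[L]/Km), [L] 25 nM, Km 3700 nM.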
# [2] = target: GABA transporter (Mus musculus) (UniProt P31650+P31651+P31649+P31648); assay: Dose that protected 50% of the mice against seizures induced by intraperitoneally administered DMCM (15 mg/Kg) 30 min after intraperitoneal administration; assay type: functional, organism-based
# Procedure, shortened: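 Male or female NMRI mice, 20–25 g, given test compound i.p.; 30 min later DMCM 15 mg/kg i.p. Eight mice per dose. Animals showing no clonic seizures within 15 min counted as protected. ED50 is the dose protecting 50% of mice.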
Ki [1],SMILES,ED50 (Mus musculus),ED50 [2]
48 nM,Cc1ccccc1/C(=C\OCCN1CCC[C@@H](C(=O)O)C1)c1cccc(F)c1,10 mg/kg,1.6 mg/kg
346 nM,O=C(O)C1=CCCN(CCOC=C(c2cccc(F)c2)c2cccc(F)c2)C1,> 30 mg/kg,> 30 mg/kg
